Screening data from PubChem BioAssay.
NPY Y1 blocker: NPY-Y1 receptor antagonists, primary screen, cell-based | Neuropeptide Y receptor type 1 (Homo sapiens), P25929 | HEK293-CNG Y1 cells, membrane potential fluorescence; NPY at EC95, then isoproterenol | inhibition, % at 3.6 µM | 200,000 compounds, 1% hits | AID 1040, 2008;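 active means inhibition above the campaign mean inhibition of all tested compounds plus 3 SD, cut at about 20% in these data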;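 further: 0% = DMSO wells given NPY plus isoproterenol and 100% = isoproterenol alone without NPY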
Target sequence (P25929 whole entry, looked up): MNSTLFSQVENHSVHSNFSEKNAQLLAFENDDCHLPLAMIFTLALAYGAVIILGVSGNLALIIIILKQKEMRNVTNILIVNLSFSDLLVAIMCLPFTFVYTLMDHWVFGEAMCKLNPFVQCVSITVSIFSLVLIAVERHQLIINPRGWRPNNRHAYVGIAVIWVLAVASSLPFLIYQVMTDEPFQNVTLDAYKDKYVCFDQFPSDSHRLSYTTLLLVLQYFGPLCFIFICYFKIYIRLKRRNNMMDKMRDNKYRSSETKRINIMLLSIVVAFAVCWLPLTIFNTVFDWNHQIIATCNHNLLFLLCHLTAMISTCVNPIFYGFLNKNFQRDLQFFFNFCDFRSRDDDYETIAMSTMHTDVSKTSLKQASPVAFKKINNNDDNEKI
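Assay system: HEK293 Y1/CNG channel cell line; Doses: single compound dose of 3.6 µM, 0.4% DMSO; Timing: dye 3 h, compound 60 min room temperature, stimulation 45 min; Technique: Membrane-potential fluorescent dye readout; Measure: % inhibition of NPY effect.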
NPY-Y1 PAM-ag: NPY-Y1 receptor potentiators or agonists, primary screen, cell-based; Neuropeptide Y receptor type 1 (Homo sapiens), P25929; NPY-Y1 expressing cells, potentiator/agonist activation; activation, % at 3.6 µM; 220,000 compounds, 0.37% hits; AID 1304, 2008; in the data active means activation above about 33%, passing the limit was not always enough;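 further: cells stimulated with NPY at EC10 then isoproterenol at EC100; 0% = low agonist plus stimulus and 100% = saturating agonist plus stimulus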
MT stabilizer: microtubule stabilizers in HeLa cells, primary screen, imaging, high-content imaging; HeLa tubulin immunostaining HCS, 24 h; share of cells brighter than vehicle mean+2SD; % tubulin-high responders, % at 10 µM; 200,000 compounds, 0.83% hits; AID 2205, 2009;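 active means plate Z-score above 3 for both tubulin-high and condensed-nucleus cell shares, with cell loss under 80%, at 10 µM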;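 further: anti alpha tubulin signal scored within the nucleus-defined area of each cell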
NPY Y2 blocker: NPY-Y2 receptor antagonists, primary screen, cell-based | Neuropeptide Y receptor type 2 (Homo sapiens), P49146 | AID 793, 2007 | 140,000 compounds, 0.99% hits | NPY-Y2 expressing cells, antagonist mode | inhibition, % at 2.7 µM; in the data active means inhibition above about 17%;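 further: 0% = vehicle with agonist challenge and 100% = reference antagonist with challenge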
b-catenin transl: modulators of beta-catenin nuclear translocation, primary screen, imaging, HeLa cells, immunofluorescence, high-content; nuclear translocation activity, % at 5 µM; 190,000 compounds, 0.3% hits;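 active means nuclear translocation activity above 50% at 5 µM, with a well cell count of 50 or more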;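 further: per-cell ratio of nuclear to cytoplasmic median beta-catenin stain intensity; plate controls were DMSO negative control for no effect and GSK-3 inhibitor IX positive control for full effect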
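Test system: HeLa cells, endogenous beta-catenin; Compound: single 5 µM dose plus 0.02–20 µM confirmation series; Times: compound exposure 24 h at 37°C; Signal: fluorescence imaging of beta-catenin antibody stain plus DAPI; Read-out: % activation, nuclear-to-cytoplasmic median beta-catenin signal ratio per cell.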
NPY-Y2 PAM-ag: NPY-Y2 potentiators or agonists, primary screen, cell-based; 220,000 compounds, 0.45% hits; cells expressing NPY-Y2, potentiator/agonist read-out; Neuropeptide Y receptor type 2 (Homo sapiens), P49146; activation, % at 3.6 µM; in the data active means activation above about 27%;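 further: cells stimulated with NPY near EC25 plus isoproterenol at EC100; 0% = vehicle plus submaximal agonist and 100% = vehicle plus saturating agonist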
The depositor's hits bear a star; / = not tested or not shown. An excerpt weighted towards active compounds, which were near 2.6% of everything screened.

SMILES	NPY Y1 blocker	NPY-Y1 PAM-ag	MT stabilizer	NPY Y2 blocker	b-catenin transl	NPY-Y2 PAM-ag
O=C(COC(=O)CCCN1C(=O)c2cccc3cccc(c23)C1=O)Nc1cccc(Br)c1	1.2	2.9	13.1*	4.3	/	-1.8
O=C(Nc1ccc(Br)cc1)c1ccc(N2C(=O)C3CC=C(Cl)CC3C2=O)cc1 (centres undefined)	-9.5	33.6	2.0	1.4	-4.4	20.1
CCN(CC)CCC(=O)NN	2.4	4.3	5.1	/	-0.3	2.5
Cc1ccc(C(=O)c2cc([N+](=O)[O-])ccc2N2CCOCC2)cc1	1.6	-10.8	18.4*	3.7	8.0	8.6
CC(=O)OC(C(=O)NCc1ccc(F)cc1)c1ccccn1 (centres undefined)	6.1	-11.3	3.4	-5.5	-2.8	-3.0
CSc1nc(N(C)NC(=O)c2ccc(Cl)cc2)c2ccccc2n1	14.1	-14.1	18.9*	11.0	18.9	-7.5
Cc1ccc(C(=O)NN(C)c2nc3ccccc3nc2C(F)(F)F)cc1	1.9	18.8	40.9*	0.5	10.7	-3.1
Cc1ccc(C)c(CSc2nnc(-c3cccs3)n2Cc2ccco2)c1	52.6*	2.5	3.8	24.2*	-0.7	-4.0
COc1ccccc1-n1cnc2cc(NCc3ccccn3)ccc21	1.9	34.6	30.1*	-0.8	/	16.4
CC(O)CNCCNCc1c(OCc2ccccc2)ccc2ccccc12 (centres undefined)	95.8*	-116.0	1.9	37.7*	-1.4	-40.7
CCC(C)NC(=O)CCC(=O)Nc1ccc2nc(N3CCOCC3)cc(C)c2c1 (centres undefined)	-19.4	84.0*	1.7	4.9	-0.7	93.2*
OCCNCCOc1ccccc1F	6.4	-23.5	3.4	2.8	-1.9	-3.8
COc1ccc2c(c1)c(=O)c(C(=O)c1ccccc1)cn2Cc1ccc(C)cc1	12.1	-48.1	21.6*	9.5	4.7	-17.4
CCCC(=O)Nc1nn(C)c2nc3cc(C)ccc3cc12	/	/	/	/	0.4	/
Cc1ccccc1/C=C1\CCCc2ccccc2C1=O	1.7	-11.1	2.8	4.5	-0.7	5.8
CCCCC[n+]1cccc2c3ccccc3ccc21	6.6	0.0	4.1	/	2.9	20.9
Cc1ccc(N/N=C(\Cc2nc3ccccc3[nH]2)c2ccccc2)cc1	3.4	-20.2	5.2	4.4	106.7*	0.0
CCNC(=O)C12CCC(C)(C(=O)O1)C2(C)C (centres undefined)	4.3	-2.2	2.3	/	-0.6	-2.9
CCN(c1ccccc1)S(=O)(=O)c1ccc(F)cc1	6.3	5.4	3.9	3.1	0.9	-7.2
CCCn1c(NCc2ccccc2NS(=O)(=O)c2ccc(C)cc2)nc2ccccc21	-3.5	0.6	21.2*	-1.0	-3.2	-3.9
Cc1ccc2nc(-c3ccc(NC(=S)NC(=O)C(C)C)cc3)sc2c1	-1.5	50.7*	1.7	-0.8	-1.4	13.4
O=C(c1cccc(C(F)(F)F)c1)C1CCCN(C(=O)CCCN2CCCC2=O)C1 (centres undefined)	8.5	7.9	2.3	/	-1.3	-6.7
COc1cc(C)ccc1S(=O)(=O)n1nc(C)cc1C	0.0	5.0	2.7	/	2.7	-0.4
COc1ccc(S(=O)(=O)NN(C)c2nc(C(F)(F)F)nc3ccccc23)cc1	-0.6	11.1	24.9*	/	-1.8	3.1
CCOC(=O)COc1cccc2c(=O)n(CC(=O)NCc3ccc4c(c3)OCO4)ccc12	-8.4	-3.7	18.6*	4.0	64.3*	1.2
SMILES	NPY Y1 blocker	NPY-Y1 PAM-ag	MT stabilizer	NPY Y2 blocker	b-catenin transl	NPY-Y2 PAM-ag
CCOCCCNC(=O)c1c[nH]c2ccc(OCC)cc2c1=O	/	-4.2	/	/	-0.1	-14.9
CCC(=NCCc1c(C)[nH]c2ccccc12)C1=C(O)CC(c2ccccc2)CC1=O (centres undefined)	9.2	2.7	14.8*	3.1	80.1*	-0.2
CN(Cc1ccccc1)C(=O)CN(c1ccc(F)cc1)S(=O)(=O)c1ccc2c(c1)OCCO2	-1.8	22.8	3.0	-0.2	5.0	1.5
Cc1nc(C(F)(F)F)c(C(=O)N/N=C(\N)c2ccccn2)s1	0.2	-2.7	3.7	/	0.3	-7.1
OC(CNCC(c1ccc(Cl)cc1Cl)c1c[nH]c2ccccc12)c1ccccc1 (centres undefined)	-3.8	14.9	10.7*	/	-2.9	3.5
CCOC(=O)N1CCN(C(=O)CCl)CC1	-5.1	-13.2	2.7	/	1.9	-8.4
Cc1cccc(N2C(=O)CSC23CCCCC3)c1	-3.6	-3.2	2.8	/	-0.7	-0.8
CC(C)NCC(O)COc1ccc(CCOCC2CC2)cc1 (centres undefined)	-11.7	96.3*	3.3	0.9	-2.6	91.6*
Cc1cc(NC(=O)CCC(=O)N(c2ccccc2)C(C(=O)NCC2CCCO2)c2cccnc2)no1 (centres undefined)	3.4	-7.4	1.6	0.0	0.9	12.7
Nc1nc(-c2ccccc2)c(N=Nc2cccnc2)s1	-19.3	65.3*	3.2	/	10.1	57.3*
c1ccc(-c2csc3ncnc(NCCCN4CCOCC4)c23)cc1	9.2	-8.9	2.1	0.9	-0.2	-0.6
CCOc1ncccc1C(=O)NCc1ccc(OC)cc1	2.6	-16.7	35.8*	9.7	24.3	-10.6
CSC1=NC(C(Cl)(Cl)Cl)N=C(c2ccc(C)cc2)N1 (centres undefined)	5.1	0.0	7.7	/	108.3*	-6.2
CCOC(=O)c1nc(C)nc(Sc2n[nH]c(-c3cc(C(F)(F)F)cc(C(F)(F)F)c3)n2)c1C	/	-35.0	/	/	0.5	-12.2
O=S1(=O)CCN(OCc2ccc(Cl)cc2)CC1	-2.7	-4.6	2.1	/	-0.4	-6.2
CC(C)NCC(O)COc1ccc2c(c1)CCC2 (centres undefined)	-12.3	104.6*	1.7	3.3	-1.1	96.0*
Cc1cccc(OCCCC(=O)NCc2ccco2)c1	11.1	7.2	2.2	2.4	-0.5	3.9
COc1cccc(OCC(O)CN2CCC(CN3C(=O)c4cccc5cccc(c45)C3=O)CC2)c1 (centres undefined)	2.6	51.7*	4.8	/	/	43.2*
Cc1cc(Oc2ccc(N)cn2)cc(C)c1Cl	/	16.1	/	/	0.8	-0.7
